Results published in ChEMBL document CHEMBL5058577, “EUbOPEN Chemogenomics Library 2 (Multiplex)” (2022).

Tested on: U2OS
Test: Multiplex assay against U2OS
Type: toxicity, cell-based
Conditions: human
Outline: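 Values for tubulin, mitochondrial-mass and membrane-permeability phenotypes are per cents of cells with healthy nuclei. These cells were identified by CellPathfinder machine-learning gating of live cells that had been stained at seeding with Hoechst33342, BioTracker Green Microtubule Cytoskeleton Dye, MitoTracker Red and Annexin V Alexa Fluor 680 and imaged on a CQ1 microscope at 37°C and 5% CO2 after compound addition. The gating first set Hoechst high-intensity objects apart from normal cells, then split normal cells into healthy, pyknosed or fragmented nuclei, and pyknosed cells into mitotic or apoptotic.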

[1] = 12 h, 1 µM, compound concentration 1 uM, replicate 1
[2] = 12 h, 1 µM, compound concentration 1 uM, replicate 2
[3] = 12 h, 10 µM, compound concentration 10 uM, replicate 1
[4] = 12 h, 10 µM, compound concentration 10 uM, replicate 2
[5] = 24 h, 1 µM, compound concentration 1 uM, replicate 1
[6] = 24 h, 1 µM, compound concentration 1 uM, replicate 2
[7] = 24 h, 10 µM, compound concentration 10 uM, replicate 1
[8] = 24 h, 10 µM, compound concentration 10 uM, replicate 2
[9] = 48 h, 1 µM, compound concentration 1 uM, replicate 1
[10] = 48 h, 1 µM, compound concentration 1 uM, replicate 2
[11] = 48 h, 10 µM, compound concentration 10 uM, replicate 1
[12] = 48 h, 10 µM, compound concentration 10 uM, replicate 2

CCCCC(=O)N(Cc1ccc(-c2ccccc2-c2nnn[nH]2)cc1)[C@H](C(=O)O)C(C)C
Population Apoptotic (%) [1]: 85% | Population Fragmented Nuclei (%) [1]: 28% | Population Healthy Nuclei (%) [1]: 63% | Population Hoechst High Intensity Objects (%) [1]: 1% | Population Membrane Permeable-Phenotype (%) [1]: 8% | Population Mitochondria Different-Phenotype (%) [1]: 3% | Population Mitotic Cells (%) [1]: 14% | Population Normal (%) [1]: 98% | Population Pyknosed Nuclei (%) [1]: 8% | Population Tubulin-Different-Phenotype (%) [1]: 4% | Total Cell Count [1]: 259 | Population Apoptotic (%) [2]: 100% | Population Fragmented Nuclei (%) [2]: 15% | Population Healthy Nuclei (%) [2]: 79% | Population Hoechst High Intensity Objects (%) [2]: 3% | Population Membrane Permeable-Phenotype (%) [2]: 9% | Population Mitochondria Different-Phenotype (%) [2]: 5% | Population Mitotic Cells (%) [2]: 0% | Population Normal (%) [2]: 96% | Population Pyknosed Nuclei (%) [2]: 4% | Population Tubulin-Different-Phenotype (%) [2]: 2% | Total Cell Count [2]: 130 | Population Apoptotic (%) [3]: 75% | Population Fragmented Nuclei (%) [3]: 35% | Population Healthy Nuclei (%) [3]: 55% | Population Hoechst High Intensity Objects (%) [3]: 1% | Population Membrane Permeable-Phenotype (%) [3]: 3% | Population Mitochondria Different-Phenotype (%) [3]: 2% | Population Mitotic Cells (%) [3]: 25% | Population Normal (%) [3]: 98% | Population Pyknosed Nuclei (%) [3]: 9% | Population Tubulin-Different-Phenotype (%) [3]: 2% | Total Cell Count [3]: 218 | Population Fragmented Nuclei (%) [4]: 24% | Population Healthy Nuclei (%) [4]: 71% | Population Hoechst High Intensity Objects (%) [4]: 0% | Population Membrane Permeable-Phenotype (%) [4]: 1% | Population Normal (%) [4]: 99% | Population Pyknosed Nuclei (%) [4]: 3% | Population Tubulin-Different-Phenotype (%) [4]: 0% | Total Cell Count [4]: 108 | Population Apoptotic (%) [5]: 86% | Population Fragmented Nuclei (%) [5]: 23% | Population Healthy Nuclei (%) [5]: 68% | Population Hoechst High Intensity Objects (%) [5]: 2% | Population Membrane Permeable-Phenotype (%) [5]: 5% | Population Mitochondria Different-Phenotype (%) [5]: 3% | Population Mitotic Cells (%) [5]: 13% | Population Normal (%) [5]: 97% | Population Pyknosed Nuclei (%) [5]: 7% | Population Tubulin-Different-Phenotype (%) [5]: 2% | Total Cell Count [5]: 289 | Population Apoptotic (%) [6]: 83% | Population Fragmented Nuclei (%) [6]: 10% | Population Healthy Nuclei (%) [6]: 77% | Population Hoechst High Intensity Objects (%) [6]: 6% | Population Membrane Permeable-Phenotype (%) [6]: 9% | Population Mitochondria Different-Phenotype (%) [6]: 6% | Population Mitotic Cells (%) [6]: 16% | Population Normal (%) [6]: 93% | Population Pyknosed Nuclei (%) [6]: 12% | Population Tubulin-Different-Phenotype (%) [6]: 7% | Total Cell Count [6]: 158 | Population Apoptotic (%) [7]: 82% | Population Fragmented Nuclei (%) [7]: 31% | Population Healthy Nuclei (%) [7]: 59% | Population Hoechst High Intensity Objects (%) [7]: 2% | Population Membrane Permeable-Phenotype (%) [7]: 3% | Population Mitochondria Different-Phenotype (%) [7]: 2% | Population Mitotic Cells (%) [7]: 17% | Population Normal (%) [7]: 97% | Population Pyknosed Nuclei (%) [7]: 8% | Population Tubulin-Different-Phenotype (%) [7]: 2% | Total Cell Count [7]: 272 | Population Apoptotic (%) [8]: 84% | Population Fragmented Nuclei (%) [8]: 22% | Population Healthy Nuclei (%) [8]: 67% | Population Hoechst High Intensity Objects (%) [8]: 0% | Population Membrane Permeable-Phenotype (%) [8]: 4% | Population Mitochondria Different-Phenotype (%) [8]: 8% | Population Mitotic Cells (%) [8]: 15% | Population Normal (%) [8]: 100% | Population Pyknosed Nuclei (%) [8]: 9% | Population Tubulin-Different-Phenotype (%) [8]: 6% | Total Cell Count [8]: 135 | Population Apoptotic (%) [9]: 86% | Population Fragmented Nuclei (%) [9]: 17% | Population Healthy Nuclei (%) [9]: 75% | Population Hoechst High Intensity Objects (%) [9]: 2% | Population Membrane Permeable-Phenotype (%) [9]: 5% | Population Mitochondria Different-Phenotype (%) [9]: 3% | Population Mitotic Cells (%) [9]: 13% | Population Normal (%) [9]: 97% | Population Pyknosed Nuclei (%) [9]: 7% | Population Tubulin-Different-Phenotype (%) [9]: 2% | Total Cell Count [9]: 397 | Population Apoptotic (%) [10]: 85% | Population Fragmented Nuclei (%) [10]: 20% | Population Healthy Nuclei (%) [10]: 68% | Population Hoechst High Intensity Objects (%) [10]: 3% | Population Membrane Permeable-Phenotype (%) [10]: 7% | Population Mitotic Cells (%) [10]: 15% | Population Normal (%) [10]: 96% | Population Pyknosed Nuclei (%) [10]: 10% | Population Tubulin-Different-Phenotype (%) [10]: 3% | Total Cell Count [10]: 201 | Population Apoptotic (%) [11]: 83% | Population Fragmented Nuclei (%) [11]: 22% | Population Healthy Nuclei (%) [11]: 70% | Population Hoechst High Intensity Objects (%) [11]: 1% | Population Membrane Permeable-Phenotype (%) [11]: 6% | Population Mitochondria Different-Phenotype (%) [11]: 2% | Population Mitotic Cells (%) [11]: 16% | Population Normal (%) [11]: 98% | Population Pyknosed Nuclei (%) [11]: 7% | Population Tubulin-Different-Phenotype (%) [11]: 2% | Total Cell Count [11]: 347 | Population Apoptotic (%) [12]: 87% | Population Fragmented Nuclei (%) [12]: 21% | Population Healthy Nuclei (%) [12]: 60% | Population Hoechst High Intensity Objects (%) [12]: 4% | Population Membrane Permeable-Phenotype (%) [12]: 4% | Population Mitochondria Different-Phenotype (%) [12]: 3% | Population Mitotic Cells (%) [12]: 12% | Population Normal (%) [12]: 95% | Population Pyknosed Nuclei (%) [12]: 17% | Population Tubulin-Different-Phenotype (%) [12]: 6% | Total Cell Count [12]: 188
